Source: ChEMBL document CHEMBL1154229 (Bioorg Med Chem Lett, 2009)

Columns and labels:
[1] = target: T1, Bifunctional epoxide hydrolase 2 (Homo sapiens, UniProt P34913); assay: Inhibition of human soluble epoxide hydrolase in HEK293 cells assessed as DHET production; assay type: cell-based
T1 sequence (P34913 whole entry): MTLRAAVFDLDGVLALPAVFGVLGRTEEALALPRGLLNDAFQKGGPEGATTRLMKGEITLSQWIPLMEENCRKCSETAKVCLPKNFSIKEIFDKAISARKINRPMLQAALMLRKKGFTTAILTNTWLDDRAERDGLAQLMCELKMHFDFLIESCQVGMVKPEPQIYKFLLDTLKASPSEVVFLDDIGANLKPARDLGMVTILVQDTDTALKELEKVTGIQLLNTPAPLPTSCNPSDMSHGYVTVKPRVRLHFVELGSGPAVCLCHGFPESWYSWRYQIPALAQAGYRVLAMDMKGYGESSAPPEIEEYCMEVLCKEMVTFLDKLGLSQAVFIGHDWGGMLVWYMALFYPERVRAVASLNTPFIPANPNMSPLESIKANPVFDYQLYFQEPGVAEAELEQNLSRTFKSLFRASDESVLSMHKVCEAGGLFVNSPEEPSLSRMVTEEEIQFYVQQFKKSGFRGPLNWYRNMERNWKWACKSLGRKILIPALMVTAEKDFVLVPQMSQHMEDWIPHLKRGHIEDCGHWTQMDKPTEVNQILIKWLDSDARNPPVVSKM
How it was run: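 Whole-cell 14,15-DHET production assay in HEK293 cells, run with or without 10% human serum. Values come from one or two experiments, each in triplicate, with repeats within 20%.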

[2] = target: Sodium channel protein type 5 subunit alpha (Homo sapiens, UniProt Q14524); assay: Inhibition of Nav1.5 channel
[3] = target: T2, Bifunctional epoxide hydrolase 2 (Rattus norvegicus, UniProt P80299); assay: Inhibition of rat soluble epoxide hydrolase
T2 sequence (P80299 whole entry): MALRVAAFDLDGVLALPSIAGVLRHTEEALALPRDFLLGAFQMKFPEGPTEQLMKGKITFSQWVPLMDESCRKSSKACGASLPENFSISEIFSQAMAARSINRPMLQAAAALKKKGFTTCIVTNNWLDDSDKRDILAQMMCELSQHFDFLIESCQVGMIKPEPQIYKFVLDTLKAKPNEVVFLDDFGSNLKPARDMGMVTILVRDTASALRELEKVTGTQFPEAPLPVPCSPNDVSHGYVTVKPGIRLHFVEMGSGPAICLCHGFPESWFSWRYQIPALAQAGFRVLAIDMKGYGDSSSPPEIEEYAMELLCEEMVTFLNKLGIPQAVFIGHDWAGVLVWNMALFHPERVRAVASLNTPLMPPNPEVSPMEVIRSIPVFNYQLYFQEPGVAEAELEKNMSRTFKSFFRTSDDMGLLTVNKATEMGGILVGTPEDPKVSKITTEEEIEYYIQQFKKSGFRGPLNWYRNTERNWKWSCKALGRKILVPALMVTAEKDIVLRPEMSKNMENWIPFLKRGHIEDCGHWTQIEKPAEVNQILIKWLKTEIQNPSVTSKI

Cytochrome P450 3A4 = Cytochrome P450 3A4 (Homo sapiens, UniProt P08684); assay: Inhibition of CYP3A4; assay type: ADME
L-type calcium channel = assay: Inhibition of calcium channel diltiazem binding site
Epoxide hydrolase 1 = target: T3, Epoxide hydrolase 1 (Homo sapiens, UniProt P07099); assay: Inhibition of human microsomal epoxide hydrolase
T3 sequence (P07099 whole entry): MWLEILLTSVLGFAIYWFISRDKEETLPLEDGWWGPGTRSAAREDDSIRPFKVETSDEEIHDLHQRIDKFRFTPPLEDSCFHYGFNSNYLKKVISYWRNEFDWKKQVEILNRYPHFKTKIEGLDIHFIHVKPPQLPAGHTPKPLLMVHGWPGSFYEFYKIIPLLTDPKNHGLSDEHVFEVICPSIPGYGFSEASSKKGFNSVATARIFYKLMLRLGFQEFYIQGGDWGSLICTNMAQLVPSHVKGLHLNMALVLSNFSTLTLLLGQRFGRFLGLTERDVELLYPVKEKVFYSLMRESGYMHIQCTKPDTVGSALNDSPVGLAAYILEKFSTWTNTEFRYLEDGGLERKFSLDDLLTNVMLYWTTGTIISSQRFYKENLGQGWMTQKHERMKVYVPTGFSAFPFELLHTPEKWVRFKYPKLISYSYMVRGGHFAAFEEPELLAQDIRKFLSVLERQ
How it was run: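 Human mEH used as the counterscreen enzyme. Values come from one or two experiments, each in triplicate, with repeats within 20%.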

[4] = Inhibition of potassium channel IKr
Cytochrome P450 2C9 = Cytochrome P450 2C9 (Homo sapiens, UniProt P11712); assay: Inhibition of CYP2C9; assay type: ADME
[5] = target: T1, Bifunctional epoxide hydrolase 2; assay: Inhibition of human soluble epoxide hydrolase
Cytochrome P450 2D6 = Cytochrome P450 2D6 (Homo sapiens, UniProt P10635); assay: Inhibition of CYP2D6; assay type: ADME
Sequence of Cytochrome P450 2D6 (P10635 whole entry): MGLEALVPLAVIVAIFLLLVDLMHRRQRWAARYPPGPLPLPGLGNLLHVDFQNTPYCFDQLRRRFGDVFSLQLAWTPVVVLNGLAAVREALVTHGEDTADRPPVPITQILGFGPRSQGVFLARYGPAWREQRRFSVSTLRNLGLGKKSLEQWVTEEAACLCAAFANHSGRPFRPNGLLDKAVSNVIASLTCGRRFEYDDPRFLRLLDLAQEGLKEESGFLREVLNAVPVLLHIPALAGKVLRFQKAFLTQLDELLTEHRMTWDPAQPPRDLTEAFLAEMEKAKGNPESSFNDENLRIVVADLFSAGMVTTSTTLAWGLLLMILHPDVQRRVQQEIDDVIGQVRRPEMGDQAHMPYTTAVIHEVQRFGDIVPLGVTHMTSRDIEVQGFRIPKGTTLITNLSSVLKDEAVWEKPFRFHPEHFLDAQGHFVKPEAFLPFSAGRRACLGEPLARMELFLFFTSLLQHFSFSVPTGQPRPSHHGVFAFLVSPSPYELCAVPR

Sequence of Cytochrome P450 3A4 (P08684 whole entry): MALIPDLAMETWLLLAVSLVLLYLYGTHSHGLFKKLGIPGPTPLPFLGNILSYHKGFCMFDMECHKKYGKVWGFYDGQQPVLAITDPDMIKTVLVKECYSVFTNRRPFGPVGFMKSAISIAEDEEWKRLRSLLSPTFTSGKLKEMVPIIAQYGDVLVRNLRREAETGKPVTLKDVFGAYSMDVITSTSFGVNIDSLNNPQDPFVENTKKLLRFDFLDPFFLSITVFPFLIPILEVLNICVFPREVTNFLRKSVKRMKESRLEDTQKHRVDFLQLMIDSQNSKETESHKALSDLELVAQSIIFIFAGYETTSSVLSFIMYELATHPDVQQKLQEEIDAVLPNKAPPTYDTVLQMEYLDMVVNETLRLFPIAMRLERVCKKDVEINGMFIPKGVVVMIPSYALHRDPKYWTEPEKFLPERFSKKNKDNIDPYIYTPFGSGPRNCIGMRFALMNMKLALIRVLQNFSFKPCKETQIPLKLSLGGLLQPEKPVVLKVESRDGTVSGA
Sequence of Sodium channel protein type 5 subunit alpha (Q14524 whole entry): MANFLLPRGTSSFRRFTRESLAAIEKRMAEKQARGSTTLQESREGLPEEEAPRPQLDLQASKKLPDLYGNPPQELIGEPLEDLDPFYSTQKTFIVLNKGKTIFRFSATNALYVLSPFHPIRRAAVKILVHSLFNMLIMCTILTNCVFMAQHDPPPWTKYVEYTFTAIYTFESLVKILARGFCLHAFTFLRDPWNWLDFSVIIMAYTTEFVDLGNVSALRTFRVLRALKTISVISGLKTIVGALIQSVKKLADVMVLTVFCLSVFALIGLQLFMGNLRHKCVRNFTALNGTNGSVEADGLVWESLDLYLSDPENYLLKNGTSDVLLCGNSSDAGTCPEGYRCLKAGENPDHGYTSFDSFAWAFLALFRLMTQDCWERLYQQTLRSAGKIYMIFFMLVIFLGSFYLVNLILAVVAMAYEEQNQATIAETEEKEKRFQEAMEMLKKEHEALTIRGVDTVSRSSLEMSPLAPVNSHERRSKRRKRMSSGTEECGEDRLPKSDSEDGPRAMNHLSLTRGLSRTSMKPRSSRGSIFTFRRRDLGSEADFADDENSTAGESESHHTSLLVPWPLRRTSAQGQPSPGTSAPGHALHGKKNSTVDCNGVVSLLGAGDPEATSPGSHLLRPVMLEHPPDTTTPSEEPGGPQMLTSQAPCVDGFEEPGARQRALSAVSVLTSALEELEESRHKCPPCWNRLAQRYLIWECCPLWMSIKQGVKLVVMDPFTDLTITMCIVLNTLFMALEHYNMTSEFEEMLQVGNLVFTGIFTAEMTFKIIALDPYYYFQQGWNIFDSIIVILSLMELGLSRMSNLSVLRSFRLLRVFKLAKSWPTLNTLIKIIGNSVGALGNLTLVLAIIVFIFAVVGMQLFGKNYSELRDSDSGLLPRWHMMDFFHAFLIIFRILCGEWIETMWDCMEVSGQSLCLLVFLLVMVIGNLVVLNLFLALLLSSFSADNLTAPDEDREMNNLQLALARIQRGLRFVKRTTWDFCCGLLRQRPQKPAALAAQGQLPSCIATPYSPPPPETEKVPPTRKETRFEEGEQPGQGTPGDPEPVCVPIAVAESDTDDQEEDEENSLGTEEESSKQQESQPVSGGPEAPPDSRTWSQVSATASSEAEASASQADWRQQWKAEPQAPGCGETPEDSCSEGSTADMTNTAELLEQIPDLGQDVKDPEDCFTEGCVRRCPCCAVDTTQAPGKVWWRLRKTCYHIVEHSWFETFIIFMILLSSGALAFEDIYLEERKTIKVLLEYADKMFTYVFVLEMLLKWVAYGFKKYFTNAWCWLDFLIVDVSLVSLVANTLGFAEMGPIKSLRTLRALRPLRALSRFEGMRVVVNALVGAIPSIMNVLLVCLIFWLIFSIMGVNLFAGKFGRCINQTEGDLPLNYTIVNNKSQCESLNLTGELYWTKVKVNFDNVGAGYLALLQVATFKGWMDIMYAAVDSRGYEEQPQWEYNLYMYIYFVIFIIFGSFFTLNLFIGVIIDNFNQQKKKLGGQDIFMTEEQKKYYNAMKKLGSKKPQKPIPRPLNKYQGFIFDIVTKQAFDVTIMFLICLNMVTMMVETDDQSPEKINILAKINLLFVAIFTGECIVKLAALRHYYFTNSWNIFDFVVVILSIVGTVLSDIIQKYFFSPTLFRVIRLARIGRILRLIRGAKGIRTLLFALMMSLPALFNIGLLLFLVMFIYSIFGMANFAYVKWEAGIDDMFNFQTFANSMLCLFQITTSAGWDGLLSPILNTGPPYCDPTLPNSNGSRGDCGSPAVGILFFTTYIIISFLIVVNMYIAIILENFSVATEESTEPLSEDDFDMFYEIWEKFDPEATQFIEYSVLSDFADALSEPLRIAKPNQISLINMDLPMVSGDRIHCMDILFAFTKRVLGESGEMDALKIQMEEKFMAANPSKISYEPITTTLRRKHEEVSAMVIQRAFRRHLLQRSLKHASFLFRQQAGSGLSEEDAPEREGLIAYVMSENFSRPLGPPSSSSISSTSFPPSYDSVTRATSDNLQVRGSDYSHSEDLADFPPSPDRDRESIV
Sequence of Cytochrome P450 2C9 (P11712 whole entry): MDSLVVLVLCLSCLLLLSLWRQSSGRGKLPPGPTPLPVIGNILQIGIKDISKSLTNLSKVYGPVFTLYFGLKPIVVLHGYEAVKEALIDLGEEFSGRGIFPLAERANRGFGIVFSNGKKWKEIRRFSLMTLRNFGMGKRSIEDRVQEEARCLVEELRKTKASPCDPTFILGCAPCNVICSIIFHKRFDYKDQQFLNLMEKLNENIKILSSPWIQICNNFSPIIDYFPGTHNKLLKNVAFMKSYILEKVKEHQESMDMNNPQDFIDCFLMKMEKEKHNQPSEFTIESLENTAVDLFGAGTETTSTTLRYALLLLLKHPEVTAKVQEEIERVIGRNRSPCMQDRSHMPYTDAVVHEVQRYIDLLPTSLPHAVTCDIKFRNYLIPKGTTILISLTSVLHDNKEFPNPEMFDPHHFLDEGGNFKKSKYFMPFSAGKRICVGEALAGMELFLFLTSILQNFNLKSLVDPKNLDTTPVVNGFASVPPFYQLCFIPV

SMILES	IC50 [1]	IC50 [2]	IC50 [3]	IC50 (Cytochrome P450 3A4)	IC50 (L-type calcium channel)	IC50 (Epoxide hydrolase 1)	IC50 [4]	IC50 (Cytochrome P450 2C9)	IC50 [5]	IC50 (Cytochrome P450 2D6)
CC1(c2ccccc2)CCCN(C(=O)NCc2ccc(-c3ccccn3)cc2)C1 (stereo unspecified)	< 0.001 µM	> 10 µM	0.003 µM	< 10 µM	0.5 µM	47 µM	4 µM	< 10 µM	0.001 µM	10 µM
CNC(=O)CCC1(c2ccccc2)CCCN(C(=O)Nc2ccc(Cl)cc2)C1 (stereo unspecified)	< 0.001 µM	> 10 µM	0.032 µM	10 µM	4 µM	> 100 µM	8 µM	10 µM	–	> 10 µM
CCN(CC)C(=O)CCC1(c2ccccc2)CCCN(C(=O)Nc2ccc(Cl)cc2)C1 (stereo unspecified)	–	> 10 µM	0.031 µM	< 10 µM	1 µM	–	6 µM	> 10 µM	0.003 µM	> 10 µM
O=C(O)CCCCC1(c2ccccc2)CCCN(C(=O)Nc2ccc(Cl)cc2)C1 (stereo unspecified)	< 0.001 µM	> 10 µM	0.12 µM	> 10 µM	> 30 µM	> 100 µM	> 30 µM	> 10 µM	0.005 µM	> 10 µM
O=C(O)CC1(c2ccccc2)CCCN(C(=O)Nc2ccc(Cl)cc2)C1 (stereo unspecified)	0.038 µM	> 10 µM	0.398 µM	> 10 µM	> 30 µM	> 100 µM	> 30 µM	> 10 µM	0.052 µM	> 10 µM
O=C(O)CCC1(c2ccc(-c3ccccc3)cc2)CCCN(C(=O)Nc2ccc(OC(F)(F)F)cc2)C1 (stereo unspecified)	< 0.001 µM	< 10 µM	0.413 µM	> 10 µM	> 30 µM	–	21 µM	< 10 µM	–	> 10 µM
O=C(O)CCC1(c2cccc(C(F)(F)F)c2)CCCN(C(=O)Nc2ccc(Cl)cc2)C1 (stereo unspecified)	–	> 10 µM	0.176 µM	> 10 µM	> 30 µM	> 100 µM	> 30 µM	> 10 µM	0.012 µM	> 10 µM
O=C(O)CCCC1(c2ccccc2)CCCN(C(=O)Nc2ccc(Cl)cc2)C1 (stereo unspecified)	0.006 µM	> 10 µM	0.176 µM	> 10 µM	> 30 µM	> 100 µM	> 30 µM	> 10 µM	–	> 10 µM
CC1(c2ccccc2)CCCN(C(=O)NCCc2ccc3nccnc3c2)C1 (stereo unspecified)	0.003 µM	–	0.019 µM	< 10 µM	–	> 100 µM	9 µM	< 10 µM	–	10 µM
O=C(O)CCC1(c2ccc(C(F)(F)F)cc2)CCCN(C(=O)Nc2ccc(Cl)cc2)C1 (stereo unspecified)	< 0.001 µM	> 10 µM	0.12 µM	> 10 µM	> 30 µM	> 100 µM	> 30 µM	> 10 µM	0.005 µM	> 10 µM
O=C(O)CCC1(c2ccccc2C(F)(F)F)CCCN(C(=O)Nc2ccc(Cl)cc2)C1 (stereo unspecified)	< 0.001 µM	> 10 µM	0.07 µM	> 10 µM	> 30 µM	> 100 µM	> 30 µM	> 10 µM	0.016 µM	> 10 µM
CC1(c2ccccc2)CCCN(C(=O)NCc2ccc(-c3ccc4[nH]ccc4c3)cc2)C1 (stereo unspecified)	0.003 µM	> 10 µM	0.006 µM	> 10 µM	1 µM	14 µM	0.8 µM	< 10 µM	–	10 µM
O=C(O)CCC1(c2cccnc2)CCCN(C(=O)Nc2ccc(Cl)cc2)C1 (stereo unspecified)	–	> 10 µM	0.331 µM	> 10 µM	> 30 µM	–	> 30 µM	> 10 µM	0.028 µM	> 10 µM
CC1(c2ccccc2)CCCN(C(=O)NCc2ccc(-c3ccccc3C(F)(F)F)cc2)C1 (stereo unspecified)	–	> 1 µM	0.011 µM	< 10 µM	0.7 µM	> 100 µM	0.2 µM	< 10 µM	0.008 µM	> 10 µM
CC1(c2ccccc2)CCCN(C(=O)Nc2ccc(-c3ccccc3)cc2)C1 (stereo unspecified)	–	< 10 µM	0.006 µM	> 10 µM	0.9 µM	–	21 µM	< 10 µM	0.007 µM	> 10 µM
O=C(O)CCC1(c2ccncc2)CCCN(C(=O)Nc2ccc(Cl)cc2)C1 (stereo unspecified)	–	> 10 µM	0.467 µM	> 10 µM	> 30 µM	> 100 µM	> 30 µM	10 µM	0.03 µM	> 10 µM
CC1(c2ccccc2)CCCN(C(=O)Nc2noc3ccccc23)C1 (stereo unspecified)	–	< 10 µM	0.207 µM	> 10 µM	19 µM	–	18 µM	< 10 µM	–	> 10 µM
CC1(c2ccccc2)CCCN(C(=O)Nc2ccncc2)C1 (stereo unspecified)	–	> 10 µM	0.349 µM	< 10 µM	15 µM	> 100 µM	5 µM	> 10 µM	0.55 µM	> 10 µM
O=C(CCC1(c2ccccc2)CCCN(C(=O)Nc2ccc(Cl)cc2)C1)N1CCOCC1 (stereo unspecified)	< 0.001 µM	> 10 µM	0.1 µM	> 10 µM	26 µM	–	29 µM	> 10 µM	0.008 µM	> 10 µM
O=C(O)CCC1(c2ccccn2)CCCN(C(=O)Nc2ccc(Cl)cc2)C1 (stereo unspecified)	–	> 10 µM	0.29 µM	> 10 µM	> 30 µM	–	> 30 µM	> 10 µM	0.019 µM	> 10 µM
CC1(c2ccccc2)CCCN(C(=O)NCCCc2cccnc2)C1 (stereo unspecified)	0.008 µM	–	–	< 10 µM	–	3 µM	5 µM	> 10 µM	0.007 µM	> 10 µM
CC1(c2ccccc2)CCCN(C(=O)NCc2ccc(-c3cccc(Cl)c3)cc2)C1 (stereo unspecified)	–	–	0.007 µM	< 10 µM	–	22 µM	2 µM	–	0.014 µM	–
CC1(c2ccccc2)CCCN(C(=O)N[C@H]2C[C@@H]2c2ccccc2)C1 (stereo partly specified)	< 0.001 µM	> 10 µM	0.004 µM	< 10 µM	10 µM	> 100 µM	26 µM	< 10 µM	0.001 µM	–
COC(=O)CCC1(c2ccccc2)CCCN(C(=O)Nc2ccc(Cl)cc2)C1 (stereo unspecified)	–	–	0.003 µM	–	–	–	–	–	< 0.001 µM	–
N#CCCC1(c2ccccc2)CCCN(C(=O)Nc2ccc(Cl)cc2)C1 (stereo unspecified)	< 0.001 µM	> 10 µM	0.016 µM	> 10 µM	7 µM	> 100 µM	10 µM	> 10 µM	–	> 10 µM
O=C(CCC1(c2ccccc2)CCCN(C(=O)Nc2ccc(Cl)cc2)C1)Nc1nn[nH]n1 (stereo unspecified)	0.0014 µM	–	0.034 µM	> 10 µM	–	> 100 µM	27 µM	> 10 µM	0.0014 µM	> 10 µM
